The experiment concerns the target T1, OR10J5 (Homo sapiens) (UniProt Q8NHC4).
T1 sequence (whole entry): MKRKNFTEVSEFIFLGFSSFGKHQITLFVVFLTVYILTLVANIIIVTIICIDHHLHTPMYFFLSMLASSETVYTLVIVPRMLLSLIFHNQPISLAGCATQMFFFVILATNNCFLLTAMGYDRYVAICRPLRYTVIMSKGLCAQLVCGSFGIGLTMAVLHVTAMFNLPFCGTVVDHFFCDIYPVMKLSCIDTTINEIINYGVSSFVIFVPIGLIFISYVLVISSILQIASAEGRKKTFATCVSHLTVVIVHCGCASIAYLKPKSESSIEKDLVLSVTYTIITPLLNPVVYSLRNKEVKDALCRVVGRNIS
The following applies: stereoisomer not certain. In outline: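 Each entry records the cell line, G-protein, co-transfected protein and tags used. Methods varied with the source, often transient luciferase assays in mammalian cell lines. A receptor–molecule pair is called responsive (active) if the original authors judged its signal statistically different from baseline and non-responsive (inactive) otherwise.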
For `CCCCCCCCCCO`, the “odorant receptor agonist call” value is “inactive”.

For the compound `CCCCOC(=O)C(C)OC(=O)CCC` (stereo not given), the “odorant receptor agonist call” value is “inactive”.

On to `CCCCCC(=O)CC`, for which the “odorant receptor agonist call” value was “inactive”.

`CCCCCCCCCC(=O)[O-].[H+]`: the “odorant receptor agonist call” value is “inactive”.

For `CC(=O)OCc1ccccc1`, the “odorant receptor agonist call” value is “inactive”.

For `C=C(C)C1CCC(C)C(=O)C1` (stereo not given), the “odorant receptor agonist call” value is “inactive”.

Take `CCCCCCOC(C)=O`: the “odorant receptor agonist call” value was “inactive”.

In the case of `CCCC(C)=O`, the “odorant receptor agonist call” value was “inactive”.

Consider `CCCCCC1=C(C)CCC1=O`, for which the “odorant receptor agonist call” value was “inactive”.

Turning to `CCOC(=O)C(C)C`, the “odorant receptor agonist call” value is “inactive”.

For the compound `CC(C)=CCCC(C)=CCO`, the “odorant receptor agonist call” value was “inactive”.

Consider `CCCCCCC(=O)[O-].[H+]`, for which the “odorant receptor agonist call” value is “inactive”.

`CCCCC(=O)O`: the “odorant receptor agonist call” value is “inactive”.

On to `O=C1Cc2ccccc2O1`, for which the “odorant receptor agonist call” value was “inactive”.

Take `CCCCCC=O`: the “odorant receptor agonist call” value is “inactive”.

Take `COc1cc(C(=O)O)ccc1O`: the “odorant receptor agonist call” value is “inactive”.

With `CCCCCCCCO`, the “odorant receptor agonist call” value was “inactive”.

As to `CC12CCC(CC1=O)C2(C)C` (stereo not given), the “odorant receptor agonist call” value is “inactive”.

Turning to `CCCC(=O)C(C)=O`, the “odorant receptor agonist call” value is “inactive”.

For `CCC(=O)C(=O)CC`, the “odorant receptor agonist call” value was “inactive”.

Regarding `O=c1ccc2ccccc2o1`, the “odorant receptor agonist call” value was “inactive”.

For the compound `CCC(C(=O)O)c1ccccc1` (stereo not given), the “odorant receptor agonist call” value was “inactive”.

For `CCCCCCCCS`, the “odorant receptor agonist call” value was “inactive”.

With `CCCCCO`, the “odorant receptor agonist call” value was “inactive”.

As to `CCCCCCCO`, the “odorant receptor agonist call” value was “inactive”.

For the compound `CCCCCCCC(=O)[O-].[H+]`, the “odorant receptor agonist call” value was “inactive”.

Regarding `CC(=O)Oc1ccccc1`, the “odorant receptor agonist call” value is “inactive”.

On to `CCCCOC=O`, for which the “odorant receptor agonist call” value is “inactive”.

With `CCCCCCCC(C)=O`, the “odorant receptor agonist call” value was “inactive”.

Regarding `CC(C)=CCCC(C)CCO` (stereo not given), the “odorant receptor agonist call” value was “inactive”.

The values above are taken from the M2OR odorant receptor database.
